Screening data: PubChem BioAssay, several laboratories
iPSC survival up: enhancers of human iPSC single-cell survival. 360,000 compounds, 0.044% hits. AID 602274. survival enhancement, % at 20 µM. hiPSC single-cell survival, ATPlite luminescence; 100% = ROCK inhibitor wells, 0% = DMSO; in the data active = survival enhancement above about 18%;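 note: cells exposed to compounds for 16 hours before the ATP read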
rRNA inh HTS: inhibits bacterial ribosomal RNA function over humanized ribosomes; E. coli WT GFP vs humanized-ribosome RFP mutants, fluorescence, 24 h; active compounds read low; DMSO median 0, no signal -100; 350,000 compounds, 1.6% hits; AID 720706; GFP signal change (wild-type ribosome), % (concentration not given with the values);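 active = significant combined selectivity score with lowered wild-type GFP, culture density cut under 30%, mutant RFP and density less affected; inactive = any of these conditions unmet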
SKN-1 inh: C. elegans SKN-1 inhibition | C. elegans VP596 Pgst-4::GFP/RFP ratio, acrylamide-induced, 24 h | inhibition, % at 21.8 µM | 360,000 compounds, 0.49% hits;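 active = interference check ratio from 0.5 to 1.5 plus GFP to RFP signal ratio inhibition reaching or exceeding a fixed threshold, cut at about 30% in these data, passing the limit was not always enough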
Cneo AK release: Cryptococcus neoformans lysis via adenylate kinase release; lysis activity, % at 15 µM; AID 651654; C. neoformans lysis, adenylate kinase release luminescence, 4 h; normalised: neutral wells 0, clomiphene wells 100; 360,000 compounds, 0.2% hits;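 active = mean lysis activity across replicates of at least 80%, whatever share of replicates individually reach that level; inactive = mean lysis activity below 80%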
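Assay system: Cryptococcus neoformans yeast cells / Dosing: single-point compound dose / Timing: 4 h at 37 °C static, read 1 h later / Measured by: luminescence of released adenylate kinase using an AK detection reagent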
MT1-MMP act inh: inhibitors of human MT1-MMP activation; P50281; GFP/RFP ratio change, % at 20 µM; AID 651647; 360,000 compounds, 0.061% hits; HT1080 RFP-PRO-GFP cells, GFP/RFP ratio fluorescence, overnight; percent of plate control window, DMSO zero;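 active = GFP/RFP ratio change of at least 30% with cell ATP level not reduced by more than half and red fluorescence within 50% of control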
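Read-out: GFP/RFP fluorescence ratio; Test system: RFP-PRO-GFP reporter HT1080 cells; Compound dosing: single-point 20 µM compound, 1% DMSO; Times: overnight compound exposure at 37 °C.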
DAGLB inhibitor: diacylglycerol lipase beta (human) inhibition; Q8NCG7; HEK293T DAGLB membrane lysate, EnzChek fluorogenic substrate; inhibition, % at 5.17 µM; 340,000 compounds, 0.059% hits; AID 504411; in the data active = inhibition above about 34%;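 note: 0% = enzyme with vehicle and 100% = wells lacking enzyme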
Target sequence (Q8NCG7 whole entry, looked up): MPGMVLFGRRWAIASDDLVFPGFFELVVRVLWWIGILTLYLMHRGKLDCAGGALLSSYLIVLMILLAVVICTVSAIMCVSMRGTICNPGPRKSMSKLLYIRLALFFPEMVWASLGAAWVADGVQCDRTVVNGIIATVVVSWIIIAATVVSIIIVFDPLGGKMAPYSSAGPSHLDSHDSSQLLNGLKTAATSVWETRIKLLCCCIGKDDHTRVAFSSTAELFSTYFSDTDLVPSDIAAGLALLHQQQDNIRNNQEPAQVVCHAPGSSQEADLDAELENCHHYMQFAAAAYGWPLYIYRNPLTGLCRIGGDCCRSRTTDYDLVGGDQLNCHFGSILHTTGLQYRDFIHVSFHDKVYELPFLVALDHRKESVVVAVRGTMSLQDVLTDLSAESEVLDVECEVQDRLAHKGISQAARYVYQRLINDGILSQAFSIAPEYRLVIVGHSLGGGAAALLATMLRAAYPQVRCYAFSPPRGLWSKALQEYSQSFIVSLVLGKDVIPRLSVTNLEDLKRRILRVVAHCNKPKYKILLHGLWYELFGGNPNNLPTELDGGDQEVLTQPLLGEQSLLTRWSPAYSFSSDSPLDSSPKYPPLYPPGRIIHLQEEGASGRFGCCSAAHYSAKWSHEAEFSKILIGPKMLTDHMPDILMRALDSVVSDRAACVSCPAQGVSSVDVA
* hit, by the source's call; . = no result shown. Rows were chosen to be rich in hits. Some 1.8% of all compounds tested hit in one or more screens of this group.

SMILES	iPSC survival up	rRNA inh HTS	SKN-1 inh	Cneo AK release	MT1-MMP act inh	DAGLB inhibitor
COc1ccc2c3c([nH]c2c1)[C@@H](CO)N(C(=O)Cc1ccccc1)CC31CN(C)C1	.	4	.	.	.	.
O=C(Nc1ccc(OC(F)(F)F)cc1)Oc1ccccc1N1CCCCC1	0	-50*	10	-1	2	.
CN(C)C(=O)C[C@H]1CC[C@@H]2[C@H](COC[C@H](O)CN2CC2CC2)O1	.	-2	.	0	.	.
CCOC(=O)CN(C)Cc1cn(C)nc1-c1ccc(Oc2ccccc2)cc1	0	-20*	10	2	-6	-9
Cc1ccccc1CC1(CO)CCCN(Cc2nc(-c3cccs3)oc2C)C1 (stereo not drawn)	-3	-25*	-10	.	-12	-2
C/C(=N\Nc1ccc(C(=O)O)cc1)c1ccc2c(c1)Nc1ccccc1S2	0	-45*	7	-5	1	4
C[C@H]1CN([C@@H](C)CO)C(=O)c2cc(C#Cc3ccccn3)cnc2O[C@H]1CN(C)Cc1ccncc1	.	7	.	94*	.	.
C=CCNC(=S)N(C)[C@H]1C[C@H]2c3cc(-c4ccccc4C)ccc3CCN2C[C@H]1[C@H](C)O	.	-30*	.	.	.	.
COC(=O)C(Cc1ccccc1)NC(=O)C12CC3CC(CC(C3)C1)C2 (stereo not drawn)	-1	-34*	4	.	-1	-7
CCN(CC)Cc1ccc(NC(=O)c2sc3cc(Cl)ccc3c2Cl)cc1	0	-30	51*	.	-2	0
CCCN(C)C[C@@H]1Oc2cc(C#Cc3cccc(OC)c3)ccc2S(=O)(=O)N([C@@H](C)CO)C[C@@H]1C	.	-6	.	-1	.	.
Cc1cccc(N/C=C/C(=O)c2cccs2)c1C	-2	.	44*	.	-4	-6
FC(F)(F)c1cc(-c2cccs2)nc(-n2cc(Br)cn2)n1	-1	.	45*	-1	0	-6
N/C(=N\OC(=O)COc1ccc2ccccc2c1)c1ccncc1	0	.	39*	-2	1	-6
CC(CCc1ccco1)NC(=O)CSc1cc(=O)n(C)c2ccccc12 (stereo not drawn)	2	.	37*	-1	-1	0
C[C@@H]1CN([C@H](C)CO)C(=O)c2cc(C#CC3CCCCC3)cnc2O[C@H]1CN(C)C(=O)C1CCCCC1	.	-2	.	15	.	.
CN1c2ccc(-c3ccccc3F)cc2[C@H]2[C@H](CCN2S(=O)(=O)c2ccc(F)cc2)[C@H]1CO	.	-2	.	6	.	.
COc1cccc(C#Cc2cnc3c(c2)C(=O)N([C@H](C)CO)C[C@@H](C)[C@H](CN(C)C)O3)c1	.	3	.	4	.	.
COc1ccc(NC(=S)N(Cc2ccc(Cl)cc2)Cc2ccc(C(=O)O)cc2)cc1Cl	0	-32*	-10	3	7	3
CCN(C(=O)c1cc(Cl)ccc1OC)c1ccccc1C	-2	.	6	1	0	-3
C[C@@H]1CN([C@@H](C)CO)C(=O)Cc2cc(NS(=O)(=O)c3cn(C)cn3)ccc2O[C@@H]1CN(C)S(=O)(=O)c1ccc(F)cc1	.	3	.	.	.	.
CCCN(C)C[C@@H]1Oc2cc(-c3cccc(C#N)c3)ccc2S(=O)(=O)N([C@H](C)CO)C[C@@H]1C	.	1	.	8	.	.
Cc1noc(C)c1NC(=O)Nc1cccc2c1O[C@H](CN(C)C(=O)Nc1ccc(F)cc1)[C@@H](C)CN([C@H](C)CO)C2=O	.	0	.	.	.	.
COc1ccc(/C=N/c2oc(C)c(C)c2C#N)c(OC)c1	6	27	0	.	3	-2
Nc1c(C(=O)c2ccccc2)sc2nsc(SCCN3CCOCC3)c12	0	-27*	9	0	-143	.
C#CCN1C(=O)S/C(=C/C=C/c2ccc(N(C)C)cc2)C1=O	0	.	47*	.	0	1
COc1ccc(CNC(C)C2COc3ccccc3O2)c(OC)c1 (stereo not drawn)	-2	.	37*	4	-4	-8
Cc1cc2ccccn2c1C(=O)c1cc([N+](=O)[O-])cc([N+](=O)[O-])c1	0	14	4	.	6	8
COc1ccc(NC(=O)c2cccc(OC(F)F)c2)cc1Cl	-1	.	9	-3	4	-4
CC1=Nc2ccccc2N=C(NC(=O)CSC(=S)N2CCN(C)CC2)C1c1ccccc1 (stereo not drawn)	0	-3	-12	0	0	-2
